{"source": "ChEMBL document CHEMBL4049434", "about": "“Radiolabeled Dibenzodiazepinone-Type Antagonists Give Evidence of Dualsteric Binding at the M2 Muscarinic Acetylcholine Receptor” (J Med Chem, 2017)", "key": {"[1]": {"target": "T1, Muscarinic acetylcholine receptor M1 (Homo sapiens, UniProt P11229)", "T1 sequence (P11229 whole entry)": "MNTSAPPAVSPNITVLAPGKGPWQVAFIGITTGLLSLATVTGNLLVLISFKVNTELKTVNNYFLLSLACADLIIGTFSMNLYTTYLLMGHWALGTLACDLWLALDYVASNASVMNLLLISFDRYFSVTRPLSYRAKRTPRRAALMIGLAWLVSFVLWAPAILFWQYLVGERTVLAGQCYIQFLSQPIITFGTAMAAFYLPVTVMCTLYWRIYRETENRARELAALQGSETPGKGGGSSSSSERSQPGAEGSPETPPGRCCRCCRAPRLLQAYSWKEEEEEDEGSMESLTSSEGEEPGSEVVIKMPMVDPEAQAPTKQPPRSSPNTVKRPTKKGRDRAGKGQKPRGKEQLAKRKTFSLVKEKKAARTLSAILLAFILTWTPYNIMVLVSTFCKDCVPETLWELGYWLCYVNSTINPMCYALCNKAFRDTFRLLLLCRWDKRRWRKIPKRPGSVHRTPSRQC", "experiment": "Displacement of [3H]NMS from human muscarinic acetylcholine receptor M1 expressed in CHOK9 cells after 3 hrs by liquid scintillation counting assay", "format": "cell-based"}, "[2]": {"target": "T2, Muscarinic acetylcholine receptor M2 (Homo sapiens) (UniProt P08172)", "T2 sequence (whole entry)": "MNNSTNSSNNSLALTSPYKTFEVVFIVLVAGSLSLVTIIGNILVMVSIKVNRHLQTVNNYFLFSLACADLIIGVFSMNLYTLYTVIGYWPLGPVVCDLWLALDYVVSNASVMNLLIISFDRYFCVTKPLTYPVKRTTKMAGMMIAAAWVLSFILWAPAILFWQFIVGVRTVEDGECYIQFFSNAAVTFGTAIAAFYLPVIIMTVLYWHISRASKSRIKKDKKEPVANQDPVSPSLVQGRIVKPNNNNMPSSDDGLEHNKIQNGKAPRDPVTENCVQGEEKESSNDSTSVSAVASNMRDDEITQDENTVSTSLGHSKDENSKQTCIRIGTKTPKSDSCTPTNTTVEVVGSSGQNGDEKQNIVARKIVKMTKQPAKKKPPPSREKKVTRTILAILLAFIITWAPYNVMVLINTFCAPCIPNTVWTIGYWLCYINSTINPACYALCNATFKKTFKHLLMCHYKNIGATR", "experiment": "(§1) Competitive antagonist activity at human muscarinic acetylcholine receptor M2 expressed in HEK293 cells coexpressing HA tagged Galpha-protein qi5 assessed as inhibition of 0.1 uM carbachol-induced IP1 accumulation preincubated for 30 mins followed by carbachol addition measured after 1 hr by HTRF assay", "format": "functional, cell-based", "summary_of_the_method": "(§2)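 HEK-293 transiently cotransfected with human M2R and Gαqi5-HA. Cells preincubated 30 min with antagonist, then carbachol added (final 0.1, 0.3, 1 or 10 μM), 1 h at 37 °C. IP1 detected by HTRF (620/670 nm emission, 330 nm excitation). At least four independent experiments, each in duplicate.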"}, "[3]": {"target": "T3, Muscarinic acetylcholine receptor M2 (Homo sapiens, UniProt P08172)", "T3 sequence (P08172 whole entry)": "T2 sequence (whole entry)", "experiment": "as §1", "format": "functional, cell-based", "summary_of_the_method": "as §2"}, "[4]": {"target": "T2, Muscarinic acetylcholine receptor M2 (Homo sapiens)", "experiment": "Binding affinity to human muscarinic acetylcholine receptor M2 expressed in live adherent CHOK9 cells after 2 hrs by liquid scintillation counting assay", "format": "cell-based", "conditions": "tested as the 3H-labelled form", "summary_of_the_method": "(§3)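 Live adherent CHO-hM2 cells in L15 medium with 1% BSA, 23 ± 1 °C, 2 h incubation. Competition at 2 nM radioligand; additional 4, 8, 15 and 30 nM in W84 experiments. […] Saturation data fitted one-site; competition by four-parameter logistic fits; at least three experiments in triplicate.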"}, "[5]": {"target": "T2, Muscarinic acetylcholine receptor M2 (Homo sapiens)", "experiment": "Binding affinity to human muscarinic acetylcholine receptor M2 expressed in CHOK9 cell homogenate after 2 hrs by liquid scintillation counting assay", "conditions": "tested as the 3H-labelled form", "summary_of_the_method": "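CHO-hM2 cell homogenates (25–30 μg protein/well) in L15 medium with 1% BSA, 23 ± 1 °C, 2 h with tritiated dimeric radioligand. Competition used 0.5 nM radioligand; additional 0.4, 1, 2 and 4 nM in W84 experiments. […] Four-parameter logistic fits; at least three experiments in triplicate.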"}, "[6]": {"target": "T2, Muscarinic acetylcholine receptor M2 (Homo sapiens)", "experiment": "Binding affinity to human muscarinic acetylcholine receptor M2 expressed in CHOK9 cells assessed as association rate constant incubated up to 140 mins by liquid scintillation counting assay", "format": "cell-based", "conditions": "tested as the 3H-labelled form"}, "[7]": {"target": "T2, Muscarinic acetylcholine receptor M2 (Homo sapiens)", "experiment": "Binding affinity to human muscarinic acetylcholine receptor M2 expressed in CHOK9 cells assessed as dissociation half life after 105 mins by liquid scintillation counting assay", "format": "cell-based", "conditions": "tested as the 3H-labelled form"}, "[8]": {"target": "T2, Muscarinic acetylcholine receptor M2 (Homo sapiens)", "experiment": "Binding affinity to human muscarinic acetylcholine receptor M2 expressed in live adherent CHOK9 cells at Kd in presence of 500-fold excess atropine after 2 hrs by liquid scintillation counting assay relative to control", "format": "cell-based", "conditions": "tested as the 3H-labelled form", "summary_of_the_method": "as §3"}}}
{"smiles": "CCC(=O)NCc1cc(C(=O)NCCNC(=O)CCc2cn(CCCCC3CCN(CC(=O)N4c5ccccc5NC(=O)c5ccccc54)CC3)cn2)cc(C(=O)NCCNC(=O)CCc2cn(CCCCC3CCN(CC(=O)N4c5ccccc5NC(=O)c5ccccc54)CC3)cn2)c1.O=C(O)C(F)(F)F.O=C(O)C(F)(F)F.O=C(O)C(F)(F)F.O=C(O)C(F)(F)F", "values": [{"measurement": "Ki", "setting": "[1]", "value": 1.51, "unit": "nM"}, {"measurement": "inhibition", "setting": "[2]", "value": "Dose-dependent effect"}, {"measurement": "IC50", "setting": "[3]", "value": 16.6, "unit": "nM"}, {"measurement": "Bmax (disintegrations/minute)", "setting": "[4]", "value": 1200}, {"measurement": "Bmax (disintegrations/minute)", "setting": "[5]", "value": 620}, {"measurement": "K", "setting": "[6]", "value": 933000, "unit": "M⁻¹ s⁻¹"}, {"measurement": "T1/2", "setting": "[7]", "value": 1.1, "unit": "h"}, {"measurement": "Activity", "setting": "[8]", "value": "> 60", "unit": "%"}]}
